Values after ≈ are worked out from the molar mass of the structure shown.
Assays:
Staphylococcus aureus [1] = experiment: Antibacterial activity against Staphylococcus aureus ATCC 6538 after 18 hrs; type: functional; details: ATCC 6538, 18 h
Summary of the method: (§1)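 Broth microdilution in Nutrient Broth No. 2; stocks in ethanol diluted to 0.01–128 µg/ml (triclosan) or 0.25–256 µg/ml (glycosides). Overnight 37 °C NB2 cultures diluted 1 in 10^4 in saline and added to the dilutions. Incubation at 37 °C with agitation, OD read every 15 min; MIC is the lowest concentration preventing any OD rise after 18 h.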

Staphylococcus aureus [2] = experiment: Antibacterial activity against Staphylococcus aureus ATCC 6538P after 18 hrs; type: functional; summary of the method: as §1
Staphylococcus aureus [3] = experiment: Antibacterial activity against Staphylococcus aureus ATCC 9144 after 18 hrs; type: functional; details: ATCC 9144, 18 h; summary of the method: as §1
Staphylococcus aureus [4] = experiment: Antibacterial activity against Staphylococcus aureus ATCC 25923 after 18 hrs; type: functional; details: ATCC 25923, 18 h; summary of the method: as §1
Staphylococcus aureus [5] = experiment: Antibacterial activity against Staphylococcus aureus ATCC 29213 after 18 hrs; type: functional; details: ATCC 29213, 18 h; summary of the method: as §1
Staphylococcus aureus [6] = experiment: Antibacterial activity against Staphylococcus aureus NCTC 13758 after 18 hrs; type: functional; details: NCTC 13758, 18 h; summary of the method: as §1
Staphylococcus aureus [7] = experiment: Antibacterial activity against Staphylococcus aureus OCC 104 after 18 hrs; type: functional; details: OCC 104, 18 h; summary of the method: as §1
Staphylococcus aureus [8] = experiment: Antibacterial activity against Staphylococcus aureus OCC 106 after 18 hrs; type: functional; details: OCC 106, 18 h; summary of the method: as §1
[9] = test system: Staphylococcus epidermidis; experiment: Antibacterial activity against Staphylococcus epidermidis 155 after 18 hrs; type: functional; details: Staphylococcus epidermidis, 155, 18 h; summary of the method: as §1
[10] = test system: Staphylococcus epidermidis; experiment: Antibacterial activity against Staphylococcus epidermidis ATCC 12228 after 18 hrs; type: functional; details: ATCC 12228, 18 h; summary of the method: as §1
[11] = test system: Staphylococcus epidermidis; experiment: Antibacterial activity against Staphylococcus epidermidis ATCC 14990 after 18 hrs; type: functional; details: ATCC 14990, 18 h; summary of the method: as §1
[12] = test system: Staphylococcus haemolyticus; experiment: Antibacterial activity against Staphylococcus haemolyticus OCC 2223 after 18 hrs; type: functional; details: OCC 2223, 18 h
Summary of the method: (§2)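 Broth microdilution in Nutrient Broth No. 2. Ethanol stocks were diluted in broth to 0.01–128 µg/ml for triclosan and 0.25–256 µg/ml for glycosides. Overnight 37°C NB2 cultures were diluted 1 in 10^4 in saline and added to the wells. Plates were incubated at 37°C with OD read every 15 min after agitation. MIC was the lowest concentration giving no OD increase at 18 h.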

[13] = test system: Staphylococcus saprophyticus; experiment: Antibacterial activity against Staphylococcus saprophyticus ATCC 15305 after 18 hrs; type: functional; details: ATCC 15305, 18 h; summary of the method: as §2
Streptococcus agalactiae = experiment: Antibacterial activity against Streptococcus agalactiae OCC 182 after 18 hrs; type: functional; details: OCC 182, 18 h; summary of the method: as §2
Streptococcus pneumoniae [14] = experiment: Antibacterial activity against Streptococcus pneumoniae 6305 after 18 hrs; type: functional; details: Streptococcus pneumoniae, 6305, 18 h; summary of the method: as §2
Streptococcus pneumoniae [15] = experiment: Antibacterial activity against Streptococcus pneumoniae ATCC 49619 after 18 hrs; type: functional; details: ATCC 49619, 18 h; summary of the method: as §2
Streptococcus pyogenes = experiment: Antibacterial activity against Streptococcus pyogenes ATCC 19615 after 18 hrs; type: functional; details: ATCC 19615, 18 h; summary of the method: as §2
Streptococcus viridans = experiment: Antibacterial activity against Streptococcus viridans OCC 234 after 18 hrs; type: functional; details: OCC 234, 18 h; summary of the method: as §2
[16] = test system: Salmonella enterica subsp. enterica serovar Abony; experiment: Antibacterial activity against Salmonella enterica subspecies enterica serotype Abony NCTC 6017 after 18 hrs; type: functional; details: NCTC 6017, 18 h; summary of the method: as §1
[17] = Antibacterial activity against Salmonella enterica subspecies enterica serotype Arizonae OCC 706 after 18 hrs; type: functional, Salmonella enterica subsp. enterica serovar Arizonae; details: OCC 706, 18 h; summary of the method: as §1
[18] = Antibacterial activity against Salmonella enterica subspecies enterica serotype Dublin OCC 627 after 18 hrs; type: functional, Salmonella enterica subsp. enterica serovar Dublin; details: OCC 627, 18 h; summary of the method: as §1
Salmonella enteritidis = experiment: Antibacterial activity against Salmonella enterica subspecies enterica serotype Enteritidis 13076 after 18 hrs; type: functional, Salmonella enterica subsp. enterica serovar Enteritidis; details: Salmonella enterica, 13076, 18 h; summary of the method: as §1
[19] = Antibacterial activity against Salmonella enterica subspecies enterica serotype Indiana OCC 597 after 18 hrs; type: functional, Salmonella enterica subsp. enterica serovar Indiana; details: OCC 597, 18 h; summary of the method: as §1
[20] = Antibacterial activity against Salmonella enterica subspecies enterica serotype Infantis OCC 2133 after 18 hrs; type: functional, Salmonella enterica subsp. enterica serovar Infantis; details: OCC 2133, 18 h; summary of the method: as §1
[21] = Antibacterial activity against Salmonella enterica subspecies enterica serotype Nottingham NCTC 7832 after 18 hrs; type: functional, Salmonella enterica subsp. enterica serovar Nottingham; details: NCTC 7832, 18 h; summary of the method: as §1
[22] = Antibacterial activity against Salmonella enterica subspecies enterica serotype Poona NCTC 4840 after 18 hrs; type: functional, Salmonella enterica subsp. enterica serovar Poona; details: NCTC 4840, 18 h; summary of the method: as §1
[23] = Antibacterial activity against Salmonella enterica subspecies enterica serotype Pullorum OCC 273 after 18 hrs; type: functional, Salmonella enterica subsp. enterica serovar Pullorum; details: OCC 273, 18 h; summary of the method: as §1
Salmonella typhimurium = experiment: Antibacterial activity against Salmonella enterica subspecies enterica serotype typhimurium ATCC 14028 after 18 hrs; type: functional, Salmonella enterica subsp. enterica serovar Typhimurium; details: ATCC 14028, 18 h; summary of the method: as §1
[24] = Antibacterial activity against Salmonella enterica subspecies enterica serotype Virchow NCTC 5742 after 18 hrs; type: functional, Salmonella enterica subsp. enterica serovar Virchow; details: NCTC 5742, 18 h; summary of the method: as §1

MIC (Staphylococcus aureus [1]): 4 to 8 µg/mL (≈ 8.86 to 17.7 µM)
MIC (Staphylococcus aureus [2]): 4 to 8 µg/mL (≈ 8.86 to 17.7 µM)
MIC (Staphylococcus aureus [3]): 4 to 8 µg/mL (≈ 8.86 to 17.7 µM)
MIC (Staphylococcus aureus [4]): 4 to 8 µg/mL (≈ 8.86 to 17.7 µM)
MIC (Staphylococcus aureus [5]): 4 to 8 µg/mL (≈ 8.86 to 17.7 µM)
MIC (Staphylococcus aureus [6]): 4 to 8 µg/mL (≈ 8.86 to 17.7 µM)
MIC (Staphylococcus aureus [7]): 4 to 8 µg/mL (≈ 8.86 to 17.7 µM)
MIC (Staphylococcus aureus [8]): 4 to 8 µg/mL (≈ 8.86 to 17.7 µM)
MIC [9]: 8 to 16 µg/mL (≈ 17.7 to 35.4 µM)
MIC [10]: 8 to 16 µg/mL (≈ 17.7 to 35.4 µM)
MIC [11]: 8 to 16 µg/mL (≈ 17.7 to 35.4 µM)
MIC [13]: 64 µg/mL (≈ 142 µM)
MIC (Streptococcus agalactiae): 256 µg/mL (≈ 567 µM)
MIC (Streptococcus pneumoniae [14]): 128 µg/mL (≈ 283 µM)
MIC (Streptococcus pneumoniae [15]): 128 µg/mL (≈ 283 µM)
MIC (Streptococcus pyogenes): 32 µg/mL (≈ 70.8 µM)
MIC (Streptococcus viridans): 256 µg/mL (≈ 567 µM)
MIC [16]: 16 to 32 µg/mL (≈ 35.4 to 70.8 µM)
MIC [17]: 16 to 32 µg/mL (≈ 35.4 to 70.8 µM)
MIC [18]: 16 to 32 µg/mL (≈ 35.4 to 70.8 µM)
MIC (Salmonella enteritidis): 16 to 32 µg/mL (≈ 35.4 to 70.8 µM)
MIC [19]: 16 to 32 µg/mL (≈ 35.4 to 70.8 µM)
MIC [20]: 16 to 32 µg/mL (≈ 35.4 to 70.8 µM)
MIC [21]: 16 to 32 µg/mL (≈ 35.4 to 70.8 µM)
MIC [22]: 16 to 32 µg/mL (≈ 35.4 to 70.8 µM)
MIC [23]: 16 to 32 µg/mL (≈ 35.4 to 70.8 µM)
MIC (Salmonella typhimurium): 16 to 32 µg/mL (≈ 35.4 to 70.8 µM)
MIC [24]: 16 to 32 µg/mL (≈ 35.4 to 70.8 µM)
SMILES: OC[C@H]1O[C@@H](Oc2cc(Cl)ccc2Oc2ccc(Cl)cc2Cl)[C@H](O)[C@@H](O)[C@@H]1O
MIC [12]: 16 µg/mL (≈ 35.4 µM)

Reference: ChEMBL document CHEMBL4325893, “Synthesis and antibacterial profiles of targeted triclosan derivatives” (2019)
